The entries come from a sample that favours hits as a whole.
HSF1 activator: increases HSF-1 driven luciferase reporter signal; NIH3T3-HGL HSF-1 luciferase reporter, MG132, 8 h; 100% = twice DMSO control signal; activation, % at 9 µM; 300,000 tested, 1.7% active; AID 504408;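 active = mean replicate activation of at least 50% with a set share of replicates each reaching 50%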;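 note: 0% = median of the neutral control wells and 100% = twice that signal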
T cruzi repl: blocks replication of Trypanosoma cruzi. T. cruzi beta-gal in NIH3T3, luminescence, 90 h. inhibition, % (no concentration beside the values). AID 1885. 300,000 tested, 1.4% active;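 active = mean inhibition across valid replicates above about 55%, limit read from the data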;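 note: signal also drops with host cell toxicity which is not excluded here; 0% = plate median of DMSO wells and 100% = zero luminescence signal; higher percent means less beta-gal luminescence so fewer parasites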
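compound dosing = single 50 nL compound addition per well in DMSO | material = NIH/3T3 host cells with β-galactosidase reporter T. cruzi | input = 5,000 host fibroblasts per well | timing = ≥90 h infection period, 3 h prior cell attachment | read-out basis = percent inhibition of parasite-derived β-gal signal | detection = GalScreen β-gal luminescence, detergent lysis, 60 min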
Lmaj promast: reduces viability of Leishmania major promastigotes; resazurin fluorescence viability; 200,000 tested, 9% active; inhibition, % at 10 µM; in the data active = inhibition above about 50%;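 note: promastigotes grown with compound for 44 hours at 28 °C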
HSF1 inhib: HSF1 inhibition | NIH3T3-HGL HSE-luciferase, MG132-induced, luminescence 8 h; active compounds read low | activity change, negative = inhibition, % at 7.5 µM (by protocol) | 300,000 tested, 0.77% active | AID 2098;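 active = more than half of replicate wells show activity change below -50%, luminescence cut by over half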;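 note: luciferase reports HSF-1 transcriptional activity via heat shock element; 0% = median of DMSO wells and -100% = zero luminescence signal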
Hsp70 activator: Hsp70 transcriptional activation, primary screen | HeLa Hsp70 promoter luciferase reporter, luminescence; scaled: vehicle 0, proteasome-inhibitor control 100% | activation, % at 10 µM | 200,000 tested, 0.04% active;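 active = activation above the mean across all tested compounds plus 3 SD, cutoff set per campaign, cut at about 5.5% in these data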;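 note: 100% = MG132 at 30 µM as the positive control and 0% = DMSO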
Starred values were filed as active, the others as inactive; · = no result shown.

SMILES	HSF1 activator	T cruzi repl	Lmaj promast	HSF1 inhib	Hsp70 activator
Nc1ncnc(Sc2ccc(Cl)cc2)c1[N+](=O)[O-]	14	50	67*	15	-1
COc1ccc(/C=C(/NC(=O)c2ccccc2)C(=O)N2CCCC2)cc1OC	2	-4	·	-1	·
Cc1cc(OCC(O)CN2C(C)CCCC2C)ccc1C(C)C (stereo not given)	-4	24	97*	2	0
Cc1cc(O)c(C(C)C)cc1C1(c2cc(C(C)C)c(O)cc2C)OC(=O)c2ccccc21	-5	77*	·	-11	·
CC(C)COP(=O)(OCC(C)C)C(Nc1ccccc1)c1ccc(F)cc1 (stereo not given)	8	7	93*	8	0
CCCOc1ccc(-c2nc(SCc3ccccc3)[nH]c(=O)c2C#N)cc1OC	-2	56*	·	-3	·
CN(CC(=O)NCc1ccccc1)S(=O)(=O)c1cnc[nH]1	·	-7	-3	·	0
Cc1cc(N)n(-c2ncnc3scc(-c4ccc(Cl)cc4)c23)n1	-2	-11	-1	-13	0
COC1CCN(Cc2c(C(=O)N3CCN(C4CCCCC4)CC3)nc3ccccn23)CC1	-4	59*	·	-6	·
Cc1csc(NC(=O)Cn2nc(C)c([N+](=O)[O-])c2C)n1	-7	0	-3	-3	0
CC(=O)Nc1ccc(S(=O)(=O)N2CC3(C)CC2CC(C)(C)C3)cc1 (stereo not given)	-2	-4	47	-3	0
CSc1ncccc1C(=O)Nc1nc2ccc(S(C)(=O)=O)cc2s1	14	-10	5	9	0
COc1ccc(N2CCN(C(=O)COC(=O)CCc3ccccc3OC)CC2)cc1	-1	-6	·	-3	·
Cn1cccc1/C=C1\SC(=O)N(c2ccc(O)cc2)C1=O	31	2	-10	10	0
N/C(=N\OC(=O)c1ccco1)c1ccccc1	55*	-2	3	20	0
CCCOC(=O)c1ccc(NC(=O)c2cc(=O)[nH]c3ccccc23)cc1	10	-7	·	10	·
O=C(NCCc1ccccc1)c1n[nH]c2ccccc12	59*	12	0	35	0
NC(=O)NC(=O)COC(=O)c1ccc2c(c1)C(=O)N(Cc1ccccc1)C2=O	-10	-9	·	-1	·
C/C(=N\NC(=O)c1ccccc1)C1C2C=CC(C2)C1(C)C (stereo not given)	2	7	·	14	·
Cc1cccc(C(=O)NNC(=O)CCn2nnc3ccccc32)c1	89*	-26	3	33	0
Cc1ccc(C)c(S(=O)(=O)N2CCN(C(C(=O)Nc3ccc(F)cc3)c3ccccc3)CC2)c1 (stereo not given)	2	30	56*	-5	0
COc1cccc(NC(=S)N2CCN(C)CC2)c1	2	-14	·	-3	·
Cc1ccc2nc(NC(=S)NC(=O)c3cccs3)sc2c1	9	6	59*	14	0
CC1CCCN(Cc2ccc(OCc3ccccc3)cc2)C1 (stereo not given)	12	30	·	2	·
COc1ccc(C2C(C#N)=C(N)N(c3cccnc3)C3=C2C(=O)CCC3)cc1Cn1cc([N+](=O)[O-])cn1 (stereo not given)	13	-1	89*	-7	0
SMILES	HSF1 activator	T cruzi repl	Lmaj promast	HSF1 inhib	Hsp70 activator
C=CCOc1ccccc1CN1CCCC(CCC(=O)N(C)CCc2ccccn2)C1 (stereo not given)	-2	56*	24	3	1
O=C(Cc1c(Sc2ccccc2)c2ccccc2n1Cc1ccccc1)NCCO	21	18	58*	10	0
COc1cc2cc(CN(Cc3cccs3)C(=S)Nc3ccccc3)c(=O)[nH]c2cc1OC	28	34	81*	12	0
O=C(NC1CCCC1)c1ccc2nc(-c3ccco3)c(-c3ccco3)nc2c1	·	·	-6	·	0
CCN(C(=O)COC(=O)C1CCN(S(=O)(=O)c2cccs2)CC1)c1ccccc1	6	-10	0	-1	0
CCN1CCN(C(=O)c2ccccc2N(Cc2ccccc2)S(=O)(=O)c2ccc(C)cc2)CC1	-1	5	98*	-5	0
O=C(Cn1c2ccc(F)cc2c2nc3n(c(=O)c21)CCS3)NCC1CCCO1 (stereo not given)	-10	-1	·	2	·
O=C(COC(=O)Cc1cccc(C(F)(F)F)c1)Nc1ccc2c(c1)OCCO2	0	-1	65*	-7	0
CCc1cccc(NC(=O)COC(=O)/C=C/c2cccs2)c1	-62	-8	·	-52*	·
O=C1NCC(c2ccccc2)C1C(=O)N/N=C/c1ccc(Cl)s1 (stereo not given)	4	17	15	-11	0
CC(=NCCc1c(C)[nH]c2ccc(OC(F)(F)F)cc12)C1=C(O)CC(c2ccccc2)CC1=O (stereo not given)	-8	44	2	7	0
Cc1nn(C2CCCO2)c(=O)nc1N (stereo not given)	-6	4	2	-3	0
Cc1ccc(-c2csc(NC(=O)c3ccc(S(=O)(=O)N4CCc5ccccc54)cc3)n2)cc1	-66	25	100*	-56*	0
N#CC1=C(N)NC(SCc2ccc(F)cc2)=C(C#N)C12CCCCC2	166*	·	99*	119	0
CCOc1ccc(CC(=O)N2CCC3(CC2)NCCc2[nH]cnc23)cc1	-71	-20	·	-62*	·
Cc1ccc(O)c(C2=Nc3ccccc3N=C(c3cccs3)C2)c1	22	0	4	15	0
Cc1oc(C)c2c(=O)ccc3c(c12)OC(N)=C(C#N)C3c1ccc(F)cc1 (stereo not given)	-2	6	60*	-8	0
COC(=O)c1ccc(NC(=O)Cc2ccc(F)cc2)cc1	25	-29	68*	17	0
CCOC(=O)c1cc(CC)sc1/N=C/c1c(O)ccc2ccccc12	-11	8	64*	1	0
CCOC(=O)c1c(-c2ccccc2)csc1NC(=O)CCN1CCOCC1	74*	-7	98*	30	0
O=[N+]([O-])c1ccc2c(c1)nc1n2CCN(C2CCCCC2)C1	53*	16	25	22	1
COc1ccc(C)cc1-n1nnnc1SCC(=O)Nc1cc(C)on1	-2	0	-1	-6	0
O=C(COC(=O)Cn1cnc2ccccc2c1=O)Nc1ccccc1Sc1ccc(Cl)cc1	6	-15	69*	-5	0
COc1ccc(-c2nc(N3CCN(C)CC3)sc2-c2ccc(OC)cc2)cc1	3	41	·	-7	·
COc1ccc(CCn2c(=N)c(C(=O)NCc3ccco3)cc3c(=O)n4ccccc4nc32)cc1	19	46	32	8	0
CC1C(=O)C(C)(C)C(=O)OC1c1ccccc1 (stereo not given)	-8	-1	·	0	·
O=C(O)C1C2CCC(O2)C1C(=O)NCc1ccc(Cl)cc1 (stereo not given)	11	-7	-7	-3	0
Cc1ccc(NC(=O)c2cnn(-c3ccccc3)c2C)c(C)c1	23	9	·	12	·
Cc1cc(Cl)c(S(=O)(=O)N2CCN(c3cccc(C)c3C)CC2)cc1OCC(N)=O	14	31	95*	-10	0
O=C(Nc1ccc(N2CCCCC2)c(Cl)c1)c1ccc(N2CCOCC2)c([N+](=O)[O-])c1	-10	62*	93*	-5	0

Assay outcomes: PubChem BioAssay, several laboratories
